Kir21 block: blocks the mouse Kir2.1 inward-rectifier potassium channel; AID 1672; P35561; actives 0.85% (n = 310,000); HEK293-Kir2.1, FluxOR thallium flux fluorescence; hits give low values; B-score at 10 µM;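 active = fluorescence ratio B-score at or below minus 3 SD of library scores, with starting-brightness B-score within 2 SD, cut at about -4.2 in these data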;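 also: channel flux triggered by added potassium and thallium sulfate stimulus; B-score of peak minus minimum fluorescence over baseline after thallium stimulus; more negative B-score means stronger Kir2.1 block with less thallium influx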
KCNK9 inh: inhibitors of human KCNK9 two-pore domain potassium channel | Q9NPC2 | HEK293 KCNK9, FluxOR thallium flux fluorescence; hits give low values | B-score at 10 µM | actives 1.2% (n = 310,000) | AID 488922;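 active = ratio B-score over 3 SD below the library mean, with starting fluorescence within 5 SD of its mean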;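 also: negative B-score means less thallium flux so channel inhibition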
hERG protect: compounds protecting human hERG from proarrhythmic drug block | Q12809 | CHO-hERG, FluxOR thallium flux, dofetilide IC70 present | activation (rescue from dofetilide block), less the hit threshold, % at 10 µM | actives 0.51% (n = 310,000);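 active = activation above the mean of controls blocked by dofetilide plus 5 SD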;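 also: thallium influx through hERG after potassium depolarization seen as dye fluorescence rise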
KCNQ1 inh: blocks the human KCNQ1 potassium channel | CHO-K1 KCNQ1, FluxOR thallium flux fluorescence; hits give high values | B-score at 10 µM | actives 1.3% (n = 310,000) | AID 2642;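 active = compounds whose thallium flux B-score, printed positive for inhibition, exceeds three library SD while starting fluorescence stays within three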;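 also: channel opened by potassium depolarization with thallium stimulus after 20 min compound exposure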
KCNQ1 act: potentiates or activates the human KCNQ1 potassium channel; P51787; CHO-K1 KCNQ1, thallium flux FluxOR fluorescence; hits give high values; B-score at 10 µM; actives 0.35% (n = 310,000); AID 2648;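 active = fluorescence ratio B-score, a plate-corrected score, at least three library SD, with initial intensity B-score within 5 SD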
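Assay system: stable KCNQ1 CHO-K1 line; medium: assay buffer, equal DMSO in all wells; timing: 90 min dye loading and 20 min compound exposure, both at room temperature; technique: kinetic FluxOR thallium fluorescence, 10-s 1-Hz baseline, 110-s post-stimulus read; read-out basis: B score of baseline-normalized fluorescence ratio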
KCNK3 inh: human KCNK3 channel inhibition, primary screen; actives 0.84% (n = 340,000); B-score at 10 µM; O14649; AID 602410; CHO-KCNK3 thallium flux, FluxOR fluorescence; hits give low values;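 active = B-score under library mean minus 4 SD, starting fluorescence ratio at most library mean plus 5 SD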;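 also: more negative B-score means stronger inhibition of thallium flux through KCNK3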
Target sequence (O14649 whole entry, looked up): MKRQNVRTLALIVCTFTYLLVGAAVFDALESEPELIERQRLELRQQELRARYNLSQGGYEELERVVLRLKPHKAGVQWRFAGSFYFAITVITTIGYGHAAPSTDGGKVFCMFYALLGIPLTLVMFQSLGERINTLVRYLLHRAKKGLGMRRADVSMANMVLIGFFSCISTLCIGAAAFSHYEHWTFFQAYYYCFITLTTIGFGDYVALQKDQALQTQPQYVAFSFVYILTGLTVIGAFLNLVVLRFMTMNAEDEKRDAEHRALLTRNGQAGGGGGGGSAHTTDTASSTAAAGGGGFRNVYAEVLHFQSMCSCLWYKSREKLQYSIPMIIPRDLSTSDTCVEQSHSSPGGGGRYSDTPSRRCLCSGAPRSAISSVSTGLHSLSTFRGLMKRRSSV
The depositor's hits bear a star. This is a sample that favours compounds with a hit; in the whole collection about 3.7% have one here.

CCOC(=O)C1(CCCc2ccccc2)CCN(C(=O)CCC2=NNC(=O)CC2)CC1 was read as Kir21 block 1.1, KCNK9 inh inactive, hERG protect -11, KCNQ1 inh inactive, KCNQ1 act inactive and KCNK3 inh inactive.
C#CCOC(=O)C[N+](C)(C)CC#Cc1ccccc1 was read as Kir21 block 0.15, KCNK9 inh inactive, hERG protect -7, KCNQ1 inh inactive, KCNQ1 act inactive and KCNK3 inh inactive.
Screening CC(Oc1ccccc1)C(=O)N(CCC1=CCCCC1)c1c(N)n(Cc2ccccc2)c(=O)[nH]c1=O (configuration not stated) returned Kir21 block 0.63, KCNK9 inh inactive, hERG protect -18, KCNQ1 inh inactive, KCNQ1 act inactive and KCNK3 inh inactive.
Screening O=C(CSCSCC(=O)Nc1ccc2c(c1)OCO2)Nc1ccc2c(c1)OCO2 returned Kir21 block -0.15, KCNK9 inh inactive, hERG protect 5.0*, KCNQ1 inh inactive, KCNQ1 act inactive and KCNK3 inh inactive.
For Cc1ccc(C(=O)c2ccc(C)cc2)cc1 the results were Kir21 block 0.21, KCNK9 inh inactive, hERG protect 2, KCNQ1 inh inactive, KCNQ1 act inactive and KCNK3 inh inactive.
Screening N#Cc1c(NCCN)nc(-c2ccccc2)c2c1CCCC2 returned Kir21 block -6*, KCNK9 inh inactive, hERG protect -9, KCNQ1 inh inactive, KCNQ1 act inactive and KCNK3 inh inactive.
`Cc1ccc(C2=NN(C(=O)CCCC(=O)O)C(c3ccc4c(c3)OCO4)C2)cc1` (configuration not stated) gave Kir21 block 0.9, KCNK9 inh inactive, hERG protect 5.5*, KCNQ1 inh inactive, KCNQ1 act inactive and KCNK3 inh inactive.
CC(C)=CC(=O)Nc1ccc(S(=O)(=O)Nc2ccccn2)cc1 was read as Kir21 block 0.72, KCNK9 inh inactive, hERG protect -13, KCNQ1 inh inactive, KCNQ1 act inactive and KCNK3 inh inactive.
Screening COc1ccc(OC)c(S(=O)(=O)NCc2cn3c(C)csc3n2)c1 returned Kir21 block 0.56, KCNK9 inh inactive, hERG protect -8, KCNQ1 inh inactive, KCNQ1 act inactive and KCNK3 inh inactive.
COc1ccc(OCC(O)Cn2c(=N)n(Cc3ccccc3)c3ccccc32)cc1 (configuration not stated) was read as Kir21 block -7.3*, KCNK9 inh inactive, hERG protect -20, KCNQ1 inh inactive, KCNQ1 act inactive and KCNK3 inh inactive.
For C=CCSc1nc(Oc2ccccc2)c2sccc2n1 the results were Kir21 block 1.9, KCNK9 inh inactive, hERG protect -6, KCNQ1 inh 6*, KCNQ1 act inactive and KCNK3 inh inactive.
Screening COc1ccc(-c2nc(-c3cccs3)c(-c3cccs3)[nH]2)cc1OC returned Kir21 block 1.2, KCNK9 inh inactive, hERG protect -12, KCNQ1 inh 7*, KCNQ1 act inactive and KCNK3 inh inactive.
CC(C)c1cccc(C(C)C)c1OCCCCCN1CCOCC1 was read as Kir21 block -5.1*, KCNK9 inh inactive, hERG protect -6, KCNQ1 inh inactive, KCNQ1 act inactive and KCNK3 inh inactive.
Screening O=C1/C(=C/c2ccc([N+](=O)[O-])cc2)Oc2cc(O)ccc21 returned Kir21 block 0.28, KCNK9 inh inactive, hERG protect -7, KCNQ1 inh 6*, KCNQ1 act inactive and KCNK3 inh inactive.
Screening CCOC(=O)Cn1c(=N)n(CCOc2ccc3ccccc3c2)c2ccccc21 returned Kir21 block -11*, KCNK9 inh inactive, hERG protect -18, KCNQ1 inh inactive, KCNQ1 act inactive and KCNK3 inh inactive.
`CCN(CC(=O)NCc1ccncc1)S(=O)(=O)c1ccccc1` gave Kir21 block 1.5, KCNK9 inh inactive, hERG protect -9, KCNQ1 inh inactive, KCNQ1 act inactive and KCNK3 inh inactive.
`CCOC(=O)C1CCCN(S(=O)(=O)c2ccc3c(c2)N(C(C)=O)CCO3)C1` (configuration not stated) gave Kir21 block -0.17, KCNK9 inh inactive, hERG protect -8, KCNQ1 inh inactive, KCNQ1 act inactive and KCNK3 inh inactive.
Screening CC(C)COc1ccc(S(=O)(=O)n2cc(F)c(=O)[nH]c2=O)cc1 returned Kir21 block 0.02, KCNK9 inh inactive, hERG protect 5.0*, KCNQ1 inh inactive, KCNQ1 act inactive and KCNK3 inh inactive.
COc1ccccc1C1CCN(Cc2ccccc2)CC1 was read as Kir21 block -1.5, KCNK9 inh inactive, hERG protect -7, KCNQ1 inh inactive, KCNQ1 act inactive and KCNK3 inh inactive.
For CN1C(C)(C)CC(=NO)CC1(C)C the results were KCNK3 inh inactive.
`Cc1c(C(=O)Nc2ccc(S(=O)(=O)N(C)C3CCN(C)CC3)cc2)oc2ccccc12` gave KCNK3 inh inactive.
CCCNC(=O)c1nnsc1S(=O)(=O)c1ccc(Cl)cc1 was read as KCNK3 inh -9.1*.
For Cc1sc2nc(SCC(=O)c3cc(C)n(CC4CCCO4)c3C)n(C(C)C)c(=O)c2c1C (configuration not stated) the results were Kir21 block 0.08, KCNK9 inh inactive, hERG protect -5, KCNQ1 inh inactive, KCNQ1 act inactive and KCNK3 inh -8.8*.
CC1=NN(c2nc(-c3ccc(C)cc3)cs2)C(=O)C1N=Nc1ccccc1O (configuration not stated) was read as Kir21 block -0.35, KCNK9 inh inactive, hERG protect -13, KCNQ1 inh 6*, KCNQ1 act inactive and KCNK3 inh inactive.
Screening CCC(C)[C@H](NC(=O)C1CC(=O)N(c2ccc3c(c2)OCO3)C1)C(=O)NC1CCCCC1 (some centres not stated) returned Kir21 block -0.85, KCNK9 inh inactive, hERG protect -8, KCNQ1 inh inactive, KCNQ1 act inactive and KCNK3 inh inactive.
`Cc1ccc(C(=O)N/C(=C\c2ccc(Cl)cc2)C(=O)NCCN2CCOCC2)cc1` gave Kir21 block 1.3, KCNK9 inh inactive, hERG protect -8, KCNQ1 inh inactive, KCNQ1 act inactive and KCNK3 inh inactive.
Cc1cccc(C(=O)NC2CCN(S(=O)(=O)c3ccc(F)cc3)CC2)c1 was read as Kir21 block -1.9, KCNK9 inh inactive, hERG protect -3, KCNQ1 inh inactive, KCNQ1 act inactive and KCNK3 inh inactive.
CCCCOc1ccc(CNC(=S)N/N=C/c2ccc(OC)c(OC)c2)cc1 was read as Kir21 block 2.2, KCNK9 inh inactive, hERG protect -11, KCNQ1 inh inactive, KCNQ1 act inactive and KCNK3 inh inactive.
Screening CNC(=S)N/N=C/C1=CCC2CC1C2(C)C (configuration not stated) returned Kir21 block -0.52, KCNK9 inh inactive, hERG protect 1, KCNQ1 inh inactive, KCNQ1 act inactive and KCNK3 inh inactive.

Screens: PubChem, Johns Hopkins Ion Channel Center
